Values after ≈ are worked out from the molar mass of the structure shown.
Key:
Streptococcus pneumoniae [1] = test: Antibacterial activity against macrolide-resistant Streptococcus pneumoniae 3009 harboring mutation in 23S rRNA after 50 passages following overnight incubation by agar dilution method; assay type: functional
Streptococcus pyogenes [2] = test: Antibacterial activity against macrolide-resistant Streptococcus pyogenes 237 harboring mutation in L4 ribosomal protein after 43 passages following overnight incubation by agar dilution method
Streptococcus pyogenes [3] = test: Antibacterial activity against macrolide-resistant Streptococcus pyogenes 2094 harboring erm(A) gene after 6 passages and 10 compound-free subculturing by retest method
Streptococcus pyogenes [4] = test: Antibacterial activity against Streptococcus pyogenes harboring erm(B) gene after overnight incubation by agar dilution method; assay type: functional
Outline: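 Clinical isolates collected 1998–2008, with macrolide-resistance genes confirmed by PCR. MICs by agar dilution on Mueller-Hinton agar with 5% sheep blood. Inoculum 10^4 CFU/spot, incubated overnight at 35°C in ambient air. S. pneumoniae ATCC 49619 was the quality-control strain in every run.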

Streptococcus pneumoniae [5] = test: Antibacterial activity against macrolide-susceptible Streptococcus pneumoniae 7127 harboring S20N mutation in L4 ribosomal protein and A105V mutation in L22 ribosomal protein after 43 passages following overnight incubation by agar dilution method; assay type: functional
Streptococcus pneumoniae [6] = test: Antibacterial activity against macrolide-resistant Streptococcus pneumoniae 3665 harboring mef(A) gene after 26 passages and 10 compound-free subculturing by retest method; assay type: functional
Streptococcus pneumoniae [7] = test: Antibacterial activity against macrolide-resistant Streptococcus pneumoniae 24 harboring erm(B) gene after overnight incubation by agar dilution method; assay type: functional
Streptococcus pneumoniae [8] = test: Antibacterial activity against macrolide-susceptible Streptococcus pneumoniae 7127 harboring S20N mutation in L4 ribosomal protein and A105V mutation in L22 ribosomal protein after 16 passages and 10 compound-free subculturing by retest method; assay type: functional
Streptococcus pneumoniae [9] = test: Antibacterial activity against macrolide-resistant Streptococcus pneumoniae 1635 harboring erm(A) gene after 14 passages following overnight incubation by agar dilution method; assay type: functional
Streptococcus pneumoniae [10] = test: Antibacterial activity against macrolide-susceptible Streptococcus pneumoniae 7127 harboring S20N mutation in L4 ribosomal protein and A105V mutation in L22 ribosomal protein after 38 passages and 10 compound-free subculturing by retest method; assay type: functional
Streptococcus pneumoniae [11] = test: Antibacterial activity against macrolide-resistant Streptococcus pneumoniae 3665 harboring mef(A) gene after 50 passages following overnight incubation by agar dilution method; assay type: functional
Streptococcus pneumoniae [12] = test: Antibacterial activity against macrolide-resistant Streptococcus pneumoniae 1635 harboring erm(A) gene after 49 passages following overnight incubation by agar dilution method; assay type: functional
Streptococcus pneumoniae [13] = test: Antibacterial activity against macrolide-resistant Streptococcus pneumoniae 2686 harboring mutation in L4 ribosomal protein after 14 passages following overnight incubation by agar dilution method; assay type: functional
Streptococcus pneumoniae [14] = test: Antibacterial activity against macrolide-susceptible Streptococcus pneumoniae 7127 harboring S20N mutation in L4 ribosomal protein and A105V mutation in L22 ribosomal protein after 15 passages following overnight incubation by agar dilution method; assay type: functional
Streptococcus pyogenes [15] = test: Antibacterial activity against macrolide-resistant Streptococcus pyogenes 2094 harboring erm(A) gene after 6 passages following overnight incubation by agar dilution method
Streptococcus pneumoniae [16] = test: Antibacterial activity against macrolide-resistant Streptococcus pneumoniae 3665 harboring mef(A) gene after 26 passages following overnight incubation by agar dilution method; assay type: functional
Streptococcus pneumoniae [17] = test: Antibacterial activity against macrolide-susceptible Streptococcus pneumoniae 7127 harboring S20N mutation in L4 ribosomal protein and A105V mutation in L22 ribosomal protein after 38 passages following overnight incubation […]; assay type: functional
Outline: (§1)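 S. pneumoniae parental strains were passaged daily in subinhibitory drug concentrations in cation-adjusted Mueller-Hinton broth with 5% lysed horse blood. Each passage was seeded from the tube 1 to 2 dilutions below the MIC whose turbidity matched the growth control. MICs of resistant clones were measured by CLSI macrodilution. Parent and clone identity was confirmed by PFGE of SmaI-digested DNA.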

Streptococcus pneumoniae [18] = test: Antibacterial activity against macrolide-resistant Streptococcus pneumoniae 3665 harboring mef(A) gene after 14 passages following overnight incubation by agar dilution method; assay type: functional
Streptococcus pneumoniae [19] = test: Antibacterial activity against macrolide-resistant Streptococcus pneumoniae 1635 harboring erm(A) gene after 50 passages following overnight incubation by […]; assay type: functional; outline: as §1
Streptococcus pyogenes [20] = test: Antibacterial activity against macrolide-resistant Streptococcus pyogenes 2368 harboring erm(B) gene after 6 passages following overnight incubation by agar dilution method
Streptococcus pneumoniae [21] = test: Antibacterial activity against macrolide-resistant Streptococcus pneumoniae 1635 harboring erm(A) gene after 14 passages and 10 compound-free subculturing by retest method; assay type: functional
Outline: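 Multistep selection by daily serial passage in subinhibitory drug concentrations. Medium was cation-adjusted Mueller-Hinton broth plus 5% lysed horse blood. Each day the next inoculum came from the tube 1–2 dilutions below the MIC whose turbidity matched the growth control, for up to 50 days. Clone MICs by CLSI macrodilution; identity to the parent confirmed by SmaI PFGE.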

Streptococcus pneumoniae [22] = test: Antibacterial activity against macrolide-resistant Streptococcus pneumoniae 24 harboring erm(B) gene after 14 passages following overnight incubation by agar dilution method; assay type: functional
Streptococcus pneumoniae [23] = test: Antibacterial activity against macrolide-susceptible Streptococcus pneumoniae 1077 after 15 passages following overnight incubation by […]; assay type: functional; outline: as §1
Streptococcus pneumoniae [24] = test: Antibacterial activity against macrolide-susceptible Streptococcus pneumoniae 7127 harboring S20N mutation in L4 ribosomal protein and A105V mutation in L22 ribosomal protein after 29 passages following overnight incubation by agar dilution method; assay type: functional
Streptococcus pyogenes [25] = test: Antibacterial activity against macrolide-resistant Streptococcus pyogenes 2094 harboring erm(A) gene after 5 passages following overnight incubation by agar dilution method
Streptococcus pyogenes [26] = test: Antibacterial activity against macrolide-resistant Streptococcus pyogenes 2011 harboring mef(A) gene after 35 passages following overnight incubation by agar dilution method
Streptococcus pneumoniae [27] = test: Antibacterial activity against macrolide-resistant Streptococcus pneumoniae 3009 harboring mutation in 23S rRNA after 20 passages following overnight incubation by agar dilution method; assay type: functional
[28] = Tmax in human at 400 to 500 mg; conditions: in vivo
[29] = Half life in human at 400 to 500 mg; conditions: in vivo
Streptococcus pneumoniae [30] = test: Antibacterial activity against macrolide-susceptible Streptococcus pneumoniae 1077 after 43 passages following overnight incubation by agar dilution method; assay type: functional
Streptococcus pneumoniae [31] = test: Antibacterial activity against macrolide-resistant Streptococcus pneumoniae 2686 harboring mutation in L4 ribosomal protein after 22 passages following overnight incubation by agar dilution method; assay type: functional
Streptococcus pyogenes [32] = test: Antibacterial activity against macrolide-resistant Streptococcus pyogenes 237 harboring mutation in L4 ribosomal protein after 20 passages following overnight incubation by agar dilution method
Streptococcus pneumoniae [33] = test: Antibacterial activity against macrolide-resistant Streptococcus pneumoniae 1635 harboring erm(A) gene after 32 passages following overnight incubation by agar dilution method; assay type: functional
Streptococcus pneumoniae [34] = test: Antibacterial activity against macrolide-resistant Streptococcus pneumoniae 1076 harboring erm(B) and mef(A) gene after 18 passages following overnight incubation by agar dilution method; assay type: functional
[35] = Streptococcus pneumoniae, 1635, read-out: MIC

SMILES	MIC (Streptococcus pneumoniae [1]) [µg/mL]	MIC (Streptococcus pyogenes [3]) [µg/mL]	MIC50 (Streptococcus pyogenes [4]) [µg/mL]	MIC90 (Streptococcus pyogenes [4]) [µg/mL]	MIC (Streptococcus pneumoniae [6]) [µg/mL]	MIC (Streptococcus pneumoniae [7]) [µg/mL]	MIC (Streptococcus pneumoniae [8]) [µg/mL]	MIC (Streptococcus pneumoniae [9]) [µg/mL]	MIC (Streptococcus pneumoniae [10]) [µg/mL]	MIC (Streptococcus pneumoniae [11]) [µg/mL]	MIC (Streptococcus pneumoniae [18]) [µg/mL]	MIC (Streptococcus pneumoniae [21]) [µg/mL]	MIC (Streptococcus pneumoniae [21]; [35]) [µg/mL]	MIC (Streptococcus pneumoniae [22]) [µg/mL]	other results
CCC[C@@H]1C[C@@H](C(=O)N[C@@H]([C@H]2O[C@H](SC)[C@H](O)[C@@H](O)[C@H]2O)[C@H](C)Cl)N(C)C1 [CLINDAMYCIN]	2 (≈ 4.71 µM)	0.06 (≈ 0.141 µM)	> 64	> 64	0.03 (≈ 0.0706 µM)	> 64	0.03 (≈ 0.0706 µM)	> 64	0.03 (≈ 0.0706 µM)	0.03 (≈ 0.0706 µM)	–	–	–	–	MIC (Streptococcus pyogenes [2]): 0.5 µg/mL (≈ 1.18 µM); MIC (Streptococcus pneumoniae [5]): 0.25 µg/mL (≈ 0.588 µM)
CC[C@H]1OC(=O)[C@H](C)[C@@H](O[C@H]2C[C@@](C)(OC)[C@@H](O)[C@H](C)O2)[C@H](C)[C@@H](O[C@@H]2O[C@H](C)C[C@H](N(C)C)[C@H]2O)[C@](C)(OC)C[C@@H](C)C(=O)[C@H](C)[C@@H](O)[C@]1(C)O [CLARITHROMYCIN]	–	> 64	> 64	> 64	8 (≈ 10.7 µM)	> 64	0.125 (≈ 0.167 µM)	–	0.06 (≈ 0.0802 µM)	–	–	–	–	–	MIC (Streptococcus pneumoniae [12]): > 64 µg/mL; MIC (Streptococcus pneumoniae [13]): > 64 µg/mL; MIC (Streptococcus pneumoniae [14]): 16 µg/mL (≈ 21.4 µM); MIC (Streptococcus pyogenes [15]): > 64 µg/mL; MIC (Streptococcus pneumoniae [16]): 16 µg/mL (≈ 21.4 µM)
CC[C@H]1OC(=O)[C@H](C)C(=O)[C@H](C)[C@@H](O[C@@H]2O[C@H](C)C[C@H](N(C)C)[C@H]2O)[C@](C)(OC)C[C@@H](C)C(=O)[C@H](C)[C@H]2N(CCCCn3cnc(-c4cccnc4)c3)C(=O)O[C@]12C [TELITHROMYCIN]	0.03 (≈ 0.0369 µM)	0.03 (≈ 0.0369 µM)	8 (≈ 9.85 µM)	16 (≈ 19.7 µM)	0.06 (≈ 0.0739 µM)	0.25 (≈ 0.308 µM)	0.06 (≈ 0.0739 µM)	–	0.03 (≈ 0.0369 µM)	–	2 (≈ 2.46 µM)	0.008 (≈ 0.00985 µM)	0.004 (≈ 0.00493 µM)	32 (≈ 39.4 µM)	MIC (Streptococcus pneumoniae [17]): 0.06 µg/mL (≈ 0.0739 µM); MIC (Streptococcus pneumoniae [19]): 0.008 µg/mL (≈ 0.00985 µM); MIC (Streptococcus pyogenes [20]): > 64 µg/mL; MIC (Streptococcus pneumoniae [23]): 0.25 µg/mL (≈ 0.308 µM)
CC[C@H]1OC(=O)[C@H](C)[C@@H](O[C@H]2C[C@@](C)(OC)[C@@H](O)[C@H](C)O2)[C@H](C)[C@@H](O[C@@H]2O[C@H](C)C[C@H](N(C)C)[C@H]2O)[C@](C)(O)C[C@@H](C)CN(C)[C@H](C)[C@@H](O)[C@]1(C)O [AZITHROMYCIN]	–	> 64	> 64	> 64	8 (≈ 10.7 µM)	> 64	0.06 (≈ 0.0801 µM)	> 64	0.06 (≈ 0.0801 µM)	16 (≈ 21.4 µM)	–	–	–	–	MIC (Streptococcus pneumoniae [24]): 0.5 µg/mL (≈ 0.668 µM); MIC (Streptococcus pyogenes [25]): > 64 µg/mL; MIC (Streptococcus pyogenes [26]): 32 µg/mL (≈ 42.7 µM)
CC[C@H]1OC(=O)[C@@](C)(F)C(=O)[C@H](C)[C@@H](O[C@@H]2O[C@H](C)C[C@H](N(C)C)[C@H]2O)[C@](C)(OC)C[C@@H](C)C(=O)[C@H](C)[C@H]2N(CCCCn3cc(-c4cccc(N)c4)nn3)C(=O)O[C@]12C [SOLITHROMYCIN]	–	0.016 (≈ 0.0189 µM)	0.5 (≈ 0.592 µM)	1 (≈ 1.18 µM)	0.06 (≈ 0.071 µM)	0.004 (≈ 0.00473 µM)	0.06 (≈ 0.071 µM)	–	0.008 (≈ 0.00947 µM)	–	0.5 (≈ 0.592 µM)	0.004 (≈ 0.00473 µM)	0.004 (≈ 0.00473 µM)	0.06 (≈ 0.071 µM)	MIC (Streptococcus pneumoniae [27]): 0.25 µg/mL (≈ 0.296 µM); Tmax [28]: 4 h; half-life [29]: 5 h; MIC (Streptococcus pneumoniae [30]): 0.06 µg/mL (≈ 0.071 µM); MIC (Streptococcus pneumoniae [31]): 0.5 µg/mL (≈ 0.592 µM); MIC (Streptococcus pyogenes [32]): 0.25 µg/mL (≈ 0.296 µM); MIC (Streptococcus pneumoniae [33]): 0.06 µg/mL (≈ 0.071 µM); MIC (Streptococcus pneumoniae [34]): 32 µg/mL (≈ 37.9 µM)
